# How the values were obtained:
# Mus musculus [1] = assay: Toxicity in Swiss Webster mouse assessed as glucose level at 50 mg/kg, ip daily for 7 days measured after 7 days; format: organism-based; design: dose 50 mg/kg, route intraperitoneal; conditions: in vivo, 168 h
# [2] = biological target: 5'-AMP-activated protein kinase subunit beta-1 (Homo sapiens) (UniProt Q9Y478); assay: Inhibition of AMPK at 5 uM
# [3] = biological target: Serine/threonine-protein kinase 3 (Homo sapiens) (UniProt Q13188); assay: Inhibition of MST2 at 5 uM
# Mus musculus [4] = assay: Toxicity in Swiss Webster mouse assessed as granulocyte count at 10 mg/kg, ip daily for 7 days measured after 7 days; format: organism-based; design: dose 10 mg/kg, route intraperitoneal; conditions: in vivo, 168 h
# Mus musculus [5] = assay: Toxicity in Swiss Webster mouse assessed as K+ level at 3 mg/kg, ip daily for 7 days measured after 7 days; format: organism-based; design: dose 3 mg/kg, route intraperitoneal; conditions: in vivo, 168 h
# Mus musculus [6] = assay: Toxicity in Swiss Webster mouse assessed as K+ level at 50 mg/kg, ip daily for 7 days measured after 7 days; format: organism-based; design: dose 50 mg/kg, route intraperitoneal; conditions: in vivo, 168 h
# Mus musculus [7] = assay: Toxicity in Swiss Webster mouse assessed as blood urea nitrogen level at 10 mg/kg, ip daily for 7 days measured after 7 days; format: organism-based; design: dose 10 mg/kg, route intraperitoneal; conditions: in vivo, 168 h
# [8] = biological target: Platelet-derived growth factor receptor alpha (Homo sapiens) (UniProt P16234); assay: Inhibition of PDGFRalpha at 5 uM
# [9] = biological target: Insulin receptor (Homo sapiens) (UniProt P06213); assay: Inhibition of INSR at 5 uM
# Mus musculus [10] = assay: Toxicity in Swiss Webster mouse assessed as Na+ level at 50 mg/kg, ip daily for 7 days measured after 7 days; format: organism-based; design: dose 50 mg/kg, route intraperitoneal; conditions: in vivo, 168 h
# Mus musculus [11] = assay: Toxicity in Swiss Webster mouse assessed as glucose level at 3 mg/kg, ip daily for 7 days measured after 7 days; format: organism-based; design: dose 3 mg/kg, route intraperitoneal; conditions: in vivo, 168 h
# Mus musculus [12] = assay: Toxicity in Swiss Webster mouse assessed as K+ level at 10 mg/kg, ip daily for 7 days measured after 7 days; format: organism-based; design: dose 10 mg/kg, route intraperitoneal; conditions: in vivo, 168 h
# [13] = biological target: Tyrosine-protein kinase BTK (Homo sapiens) (UniProt Q06187); assay: Inhibition of BTK at 5 uM
# [14] = biological target: Tyrosine-protein kinase JAK2 (Homo sapiens) (UniProt O60674); assay: Inhibition of JAK2 at 5 uM
# [15] = biological target: Ribosomal protein S6 kinase beta-1 (Homo sapiens) (UniProt P23443); assay: Inhibition of p70S6K at 5 uM
# Mus musculus [16] = assay: Toxicity in Swiss Webster mouse assessed as monocyte count at 10 mg/kg, ip daily for 7 days measured after 7 days; format: organism-based; design: dose 10 mg/kg, route intraperitoneal; conditions: in vivo, 168 h
# Mus musculus [17] = assay: Toxicity in Swiss Webster mouse assessed as phosphate level at 3 mg/kg, ip daily for 7 days measured after 7 days; format: organism-based; design: dose 3 mg/kg, route intraperitoneal; conditions: in vivo, 168 h
# [18] = biological target: MAP kinase-activated protein kinase 2 (Homo sapiens) (UniProt P49137); assay: Inhibition of MAPKAPK2 at 5 uM
# Mus musculus [19] = assay: Toxicity in Swiss Webster mouse assessed as albumin level at 3 mg/kg, ip daily for 7 days measured after 7 days; format: organism-based; design: dose 3 mg/kg, route intraperitoneal; conditions: in vivo, 168 h
# [20] = biological target: Epidermal growth factor receptor (Homo sapiens) (UniProt P00533); assay: Inhibition of EGFR at 5 uM
# Mus musculus [21] = assay: Toxicity in Swiss Webster mouse assessed as monocyte count at 3 mg/kg, ip daily for 7 days measured after 7 days; format: organism-based; design: dose 3 mg/kg, route intraperitoneal; conditions: in vivo, 168 h
# [22] = biological target: Glycogen synthase kinase-3 beta (Homo sapiens) (UniProt P49841); assay: Inhibition of GSK3-beta at 5 uM
# Mus musculus [23] = assay: Toxicity in Swiss Webster mouse assessed as white blood cell count at 3 mg/kg, ip daily for 7 days measured after 7 days; format: organism-based; design: dose 3 mg/kg, route intraperitoneal; conditions: in vivo, 168 h
# In short: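 Six-week-old female Swiss Webster mice (about 25 g) received intraperitoneal injections daily for 7 days. Doses were 3, 10 or 50 mg/kg, with a vehicle group (30% PEG-400, 5% Tween-80, 65% DMSO). Values are reported as ranges per group.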
# Mus musculus [24] = assay: Toxicity in Swiss Webster mouse assessed as phosphate level at 50 mg/kg, ip daily for 7 days measured after 7 days; format: organism-based; design: dose 50 mg/kg, route intraperitoneal; conditions: in vivo, 168 h
# [25] = biological target: Interleukin-1 receptor-associated kinase 4 (Homo sapiens) (UniProt Q9NWZ3); assay: Inhibition of IRAK4 at 5 uM
# [26] = biological target: Inhibitor of nuclear factor kappa-B kinase subunit beta (Homo sapiens) (UniProt O14920); assay: Inhibition of IKK-beta at 5 uM
# [27] = biological target: Tyrosine-protein kinase Lyn (Homo sapiens) (UniProt P07948); assay: Inhibition of LYN at 5 uM
# [28] = biological target: Tyrosine-protein kinase Lck (Homo sapiens) (UniProt P06239); assay: Inhibition of LCK at 5 uM
# Mus musculus [29] = assay: Toxicity in Swiss-Webster mouse at 100 mg/kg, ip daily for 5 days; format: organism-based; design: dose 100 mg/kg, route intraperitoneal; conditions: in vivo, 120 h
# [30] = biological target: Protein kinase C beta type (Homo sapiens) (UniProt P05771); assay: Inhibition of PKCbeta2 at 5 uM
# Mus musculus [31] = assay: Toxicity in Swiss Webster mouse assessed as monocyte count at 50 mg/kg, ip daily for 7 days measured after 7 days; format: organism-based; design: dose 50 mg/kg, route intraperitoneal; conditions: in vivo, 168 h
# [32] = biological target: RAC-beta serine/threonine-protein kinase (Homo sapiens) (UniProt P31751); assay: Inhibition of AKT2 at 5 uM
# Mus musculus [33] = assay: Toxicity in Swiss Webster mouse assessed as Na+ level at 10 mg/kg, ip daily for 7 days measured after 7 days; format: organism-based; design: dose 10 mg/kg, route intraperitoneal; conditions: in vivo, 168 h
# [34] = biological target: Receptor-type tyrosine-protein kinase FLT3 (Homo sapiens) (UniProt P36888); assay: Inhibition of FLT3 at 5 uM
# Mus musculus [35] = assay: Toxicity in Swiss Webster mouse assessed as alkaline phosphatase level at 3 mg/kg, ip daily for 7 days measured after 7 days; format: organism-based; design: dose 3 mg/kg, route intraperitoneal; conditions: in vivo, 168 h
# Mus musculus [36] = assay: Toxicity in Swiss Webster mouse assessed as hemoglobin level at 3 mg/kg, ip daily for 7 days measured after 7 days; format: organism-based; design: dose 3 mg/kg, route intraperitoneal
# [37] = biological target: Tyrosine-protein kinase Fyn (Homo sapiens) (UniProt P06241); assay: Inhibition of FYN at 5 uM
# [38] = biological target: Aurora kinase A (Homo sapiens) (UniProt O14965); assay: Inhibition of AurA at 5 uM
# Mus musculus [39] = assay: Toxicity in Swiss-Webster mouse at 50 mg/kg, ip daily for 5 days; format: organism-based; design: dose 50 mg/kg, route intraperitoneal; conditions: in vivo, 120 h
# Mus musculus [40] = assay: Toxicity in Swiss Webster mouse assessed as creatinine level at 10 mg/kg, ip daily for 7 days measured after 7 days; format: organism-based; design: dose 10 mg/kg, route intraperitoneal; conditions: in vivo, 168 h
# [41] = biological target: Hepatocyte growth factor receptor (Homo sapiens) (UniProt P08581); assay: Inhibition of MET at 5 uM
# Mus musculus [42] = assay: Toxicity in Swiss Webster mouse assessed as alanine aminotransferase level at 50 mg/kg, ip daily for 7 days measured after 7 days; format: organism-based; design: dose 50 mg/kg, route intraperitoneal; conditions: in vivo, 168 h
# Mus musculus [43] = assay: Toxicity in Swiss Webster mouse assessed as granulocyte count at 3 mg/kg, ip daily for 7 days measured after 7 days; format: organism-based; design: dose 3 mg/kg, route intraperitoneal; conditions: in vivo, 168 h
# [44] = biological target: Mitogen-activated protein kinase 9 (Homo sapiens) (UniProt P45984); assay: Inhibition of JNK2 at 5 uM
# [45] = Inhibition of CAMK2 at 5 uM
# Mus musculus [46] = assay: Toxicity in Swiss Webster mouse assessed as lymphocyte count at 50 mg/kg, ip daily for 7 days measured after 7 days; format: organism-based; design: dose 50 mg/kg, route intraperitoneal; conditions: in vivo, 168 h
# [47] = biological target: Mitogen-activated protein kinase 3 (Homo sapiens) (UniProt P27361); assay: Inhibition of Erk1 at 5 uM
# [48] = biological target: Ribosomal protein S6 kinase alpha-1 (Homo sapiens) (UniProt Q15418); assay: Inhibition of RSK1 at 5 uM
# Chain of Interleukin-1 receptor-associated kinase 4 (Homo sapiens) (Q9NWZ3 whole entry): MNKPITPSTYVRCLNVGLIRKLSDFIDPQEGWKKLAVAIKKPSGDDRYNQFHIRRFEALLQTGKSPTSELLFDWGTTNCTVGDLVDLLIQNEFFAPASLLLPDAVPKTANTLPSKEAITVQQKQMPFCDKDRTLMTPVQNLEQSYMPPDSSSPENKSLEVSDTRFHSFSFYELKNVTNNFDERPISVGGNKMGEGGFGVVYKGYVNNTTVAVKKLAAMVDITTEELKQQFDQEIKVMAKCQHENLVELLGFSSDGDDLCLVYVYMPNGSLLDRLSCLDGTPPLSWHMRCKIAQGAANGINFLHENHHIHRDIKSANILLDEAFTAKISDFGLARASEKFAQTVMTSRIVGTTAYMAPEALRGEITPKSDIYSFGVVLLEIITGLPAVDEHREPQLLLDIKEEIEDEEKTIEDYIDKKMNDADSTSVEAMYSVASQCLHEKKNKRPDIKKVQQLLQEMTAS
# Chain of Serine/threonine-protein kinase 3 (Homo sapiens) (Q13188 whole entry): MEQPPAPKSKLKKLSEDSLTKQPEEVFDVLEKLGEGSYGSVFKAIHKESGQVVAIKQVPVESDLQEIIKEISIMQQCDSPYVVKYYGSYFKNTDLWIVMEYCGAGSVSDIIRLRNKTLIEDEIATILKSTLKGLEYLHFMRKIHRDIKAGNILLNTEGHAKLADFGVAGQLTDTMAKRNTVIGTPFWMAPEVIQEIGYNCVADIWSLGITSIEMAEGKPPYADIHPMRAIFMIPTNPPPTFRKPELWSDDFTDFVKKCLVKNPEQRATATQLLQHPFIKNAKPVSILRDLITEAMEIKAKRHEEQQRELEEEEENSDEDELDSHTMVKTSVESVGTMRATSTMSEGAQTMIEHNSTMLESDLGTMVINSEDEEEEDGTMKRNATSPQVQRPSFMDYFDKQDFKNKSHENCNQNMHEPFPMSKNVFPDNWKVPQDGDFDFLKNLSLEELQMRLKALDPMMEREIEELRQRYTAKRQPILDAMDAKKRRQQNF
# Chain of Tyrosine-protein kinase Lyn (Homo sapiens) (P07948 2-512 limits assumed): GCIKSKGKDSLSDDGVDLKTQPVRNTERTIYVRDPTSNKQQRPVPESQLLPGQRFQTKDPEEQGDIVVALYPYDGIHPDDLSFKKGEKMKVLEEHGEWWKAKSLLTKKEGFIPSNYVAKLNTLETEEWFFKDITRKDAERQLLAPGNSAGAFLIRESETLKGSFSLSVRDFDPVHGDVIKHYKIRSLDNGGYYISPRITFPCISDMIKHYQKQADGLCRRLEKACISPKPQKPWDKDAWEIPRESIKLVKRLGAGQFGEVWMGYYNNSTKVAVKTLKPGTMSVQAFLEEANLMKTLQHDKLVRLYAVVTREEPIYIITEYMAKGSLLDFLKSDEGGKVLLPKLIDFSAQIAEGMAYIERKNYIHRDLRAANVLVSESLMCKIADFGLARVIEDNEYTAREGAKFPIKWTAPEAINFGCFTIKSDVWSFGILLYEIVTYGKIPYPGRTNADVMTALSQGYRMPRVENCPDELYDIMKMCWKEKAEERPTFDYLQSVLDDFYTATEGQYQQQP
# Chain of Epidermal growth factor receptor (Homo sapiens) (P00533 whole entry): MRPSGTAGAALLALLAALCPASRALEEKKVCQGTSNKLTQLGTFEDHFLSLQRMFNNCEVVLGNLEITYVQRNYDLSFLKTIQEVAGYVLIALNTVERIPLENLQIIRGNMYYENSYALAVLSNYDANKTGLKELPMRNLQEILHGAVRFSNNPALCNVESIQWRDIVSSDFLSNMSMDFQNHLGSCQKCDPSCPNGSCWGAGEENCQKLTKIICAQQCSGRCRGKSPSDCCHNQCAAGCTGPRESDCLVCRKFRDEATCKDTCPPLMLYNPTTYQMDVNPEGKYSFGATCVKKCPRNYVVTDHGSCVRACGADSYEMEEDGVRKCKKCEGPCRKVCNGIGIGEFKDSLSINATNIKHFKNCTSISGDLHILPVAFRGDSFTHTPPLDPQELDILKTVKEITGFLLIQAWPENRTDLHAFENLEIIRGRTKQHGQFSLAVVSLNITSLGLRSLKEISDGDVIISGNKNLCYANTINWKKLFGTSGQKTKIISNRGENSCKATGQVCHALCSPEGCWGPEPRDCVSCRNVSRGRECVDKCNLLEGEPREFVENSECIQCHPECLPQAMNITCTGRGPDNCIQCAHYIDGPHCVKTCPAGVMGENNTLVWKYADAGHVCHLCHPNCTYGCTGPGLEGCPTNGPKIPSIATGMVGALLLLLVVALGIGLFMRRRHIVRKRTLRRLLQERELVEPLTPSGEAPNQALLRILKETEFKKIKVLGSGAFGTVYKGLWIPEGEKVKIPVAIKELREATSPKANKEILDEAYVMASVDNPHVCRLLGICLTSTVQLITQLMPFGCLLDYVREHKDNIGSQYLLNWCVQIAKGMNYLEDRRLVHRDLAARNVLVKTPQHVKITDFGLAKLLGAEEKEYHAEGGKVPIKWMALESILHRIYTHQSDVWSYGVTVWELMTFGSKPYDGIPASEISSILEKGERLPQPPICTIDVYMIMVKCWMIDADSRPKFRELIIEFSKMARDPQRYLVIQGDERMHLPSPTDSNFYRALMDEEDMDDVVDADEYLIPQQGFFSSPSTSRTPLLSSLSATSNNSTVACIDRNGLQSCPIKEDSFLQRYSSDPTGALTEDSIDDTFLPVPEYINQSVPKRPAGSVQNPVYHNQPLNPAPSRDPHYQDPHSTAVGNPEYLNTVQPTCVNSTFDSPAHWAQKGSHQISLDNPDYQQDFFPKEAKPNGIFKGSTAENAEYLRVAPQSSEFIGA
# Chain of Mitogen-activated protein kinase 3 (Homo sapiens) (P27361 whole entry): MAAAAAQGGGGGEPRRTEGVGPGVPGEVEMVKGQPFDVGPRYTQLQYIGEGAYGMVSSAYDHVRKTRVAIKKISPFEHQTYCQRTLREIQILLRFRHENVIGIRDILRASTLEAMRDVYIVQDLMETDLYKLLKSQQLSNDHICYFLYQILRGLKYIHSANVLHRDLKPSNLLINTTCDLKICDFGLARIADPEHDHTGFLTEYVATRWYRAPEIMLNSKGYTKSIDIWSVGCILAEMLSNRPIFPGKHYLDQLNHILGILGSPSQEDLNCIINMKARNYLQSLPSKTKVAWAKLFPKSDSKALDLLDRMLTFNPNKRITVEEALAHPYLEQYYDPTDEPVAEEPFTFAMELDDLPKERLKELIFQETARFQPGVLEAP
# Chain of Inhibitor of nuclear factor kappa-B kinase subunit beta (Homo sapiens) (O14920 whole entry): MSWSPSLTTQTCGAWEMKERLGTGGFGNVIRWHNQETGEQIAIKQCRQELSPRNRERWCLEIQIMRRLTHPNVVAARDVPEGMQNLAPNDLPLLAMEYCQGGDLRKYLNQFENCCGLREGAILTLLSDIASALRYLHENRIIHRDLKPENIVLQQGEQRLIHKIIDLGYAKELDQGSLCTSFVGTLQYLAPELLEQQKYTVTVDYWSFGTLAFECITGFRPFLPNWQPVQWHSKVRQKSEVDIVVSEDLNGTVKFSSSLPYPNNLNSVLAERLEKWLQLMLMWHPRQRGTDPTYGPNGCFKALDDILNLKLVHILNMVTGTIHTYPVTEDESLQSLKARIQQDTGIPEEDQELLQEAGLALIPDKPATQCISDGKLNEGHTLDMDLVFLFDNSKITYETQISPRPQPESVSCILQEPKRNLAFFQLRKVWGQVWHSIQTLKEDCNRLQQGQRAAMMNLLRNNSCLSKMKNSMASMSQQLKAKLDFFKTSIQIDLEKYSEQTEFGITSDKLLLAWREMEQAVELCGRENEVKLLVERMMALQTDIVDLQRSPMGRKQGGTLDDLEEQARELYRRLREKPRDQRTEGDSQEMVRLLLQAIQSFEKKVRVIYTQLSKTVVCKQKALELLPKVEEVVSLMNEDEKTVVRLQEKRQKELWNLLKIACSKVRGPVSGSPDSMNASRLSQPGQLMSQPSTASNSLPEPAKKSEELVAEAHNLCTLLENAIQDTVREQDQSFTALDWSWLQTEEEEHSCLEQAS
# Chain of Tyrosine-protein kinase Fyn (Homo sapiens) (P06241 2-537 limits assumed): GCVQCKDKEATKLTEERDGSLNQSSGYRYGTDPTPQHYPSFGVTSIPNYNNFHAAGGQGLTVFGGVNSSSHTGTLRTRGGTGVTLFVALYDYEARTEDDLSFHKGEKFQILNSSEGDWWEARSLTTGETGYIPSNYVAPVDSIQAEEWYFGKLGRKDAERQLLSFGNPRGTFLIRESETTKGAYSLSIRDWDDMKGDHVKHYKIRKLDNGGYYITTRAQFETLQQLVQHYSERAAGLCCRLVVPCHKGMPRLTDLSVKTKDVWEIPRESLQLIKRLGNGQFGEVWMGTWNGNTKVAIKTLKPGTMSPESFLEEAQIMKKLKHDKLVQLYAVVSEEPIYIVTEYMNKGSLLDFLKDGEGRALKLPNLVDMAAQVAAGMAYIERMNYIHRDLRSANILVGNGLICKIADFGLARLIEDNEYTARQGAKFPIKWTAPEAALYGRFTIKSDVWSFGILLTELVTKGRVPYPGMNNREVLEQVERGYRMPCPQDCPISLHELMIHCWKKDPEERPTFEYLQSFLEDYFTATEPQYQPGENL
# Chain of Glycogen synthase kinase-3 beta (Homo sapiens) (P49841 whole entry, looked up): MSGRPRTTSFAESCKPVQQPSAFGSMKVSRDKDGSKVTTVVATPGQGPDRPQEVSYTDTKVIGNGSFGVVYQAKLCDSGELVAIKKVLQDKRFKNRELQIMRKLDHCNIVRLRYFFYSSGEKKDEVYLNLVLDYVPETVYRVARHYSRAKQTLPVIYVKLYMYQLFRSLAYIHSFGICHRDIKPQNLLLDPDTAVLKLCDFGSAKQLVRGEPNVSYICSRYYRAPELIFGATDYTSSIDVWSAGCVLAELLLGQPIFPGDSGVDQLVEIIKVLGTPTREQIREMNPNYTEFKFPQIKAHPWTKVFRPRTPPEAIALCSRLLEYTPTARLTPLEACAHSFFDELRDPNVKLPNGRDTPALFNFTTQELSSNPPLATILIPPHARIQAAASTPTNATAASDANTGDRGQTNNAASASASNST
compound,measurement,setting,value
CCCOc1ccc(/C=C2\SC(=O)NC2=O)cc1,Activity,Mus musculus [1],136 mg/dL
same,inhibition,[2],7%
same,inhibition,[3],1%
same,Activity,Mus musculus [4],0.61 ×10⁹ /L
same,Activity,Mus musculus [5],7.3 mmol/L
same,Activity,Mus musculus [6],6.3 mmol/L
same,Activity,Mus musculus [7],11 mg/dL
same,inhibition,[8],6%
same,inhibition,[9],4%
same,Activity,Mus musculus [10],145 mmol/L
same,Activity,Mus musculus [11],80 mg/dL
same,Activity,Mus musculus [12],7.2 mmol/L
same,inhibition,[13],7%
same,inhibition,[14],18%
same,inhibition,[15],8%
same,Activity,Mus musculus [16],0.08 ×10⁹ /L
same,Activity,Mus musculus [17],5.1 mg/dL
same,inhibition,[18],5%
same,Activity,Mus musculus [19],3.3 g/dL
same,inhibition,[20],-3%
same,Activity,Mus musculus [21],0.11 ×10⁹ /L
same,inhibition,[22],3%
same,Activity,Mus musculus [23],3.73 ×10⁹ /L
same,Activity,Mus musculus [24],5.5 mg/dL
same,inhibition,[25],5%
same,inhibition,[26],10%
same,inhibition,[27],8%
same,inhibition,[28],3%
same,Activity,Mus musculus [29],Toxic
same,inhibition,[30],-1%
same,Activity,Mus musculus [31],0.04 ×10⁹ /L
same,inhibition,[32],-1%
same,Activity,Mus musculus [33],144 mmol/L
same,inhibition,[34],1%
same,Activity,Mus musculus [35],85 U/L
same,Activity,Mus musculus [36],12.8 g/dL
same,inhibition,[37],0%
same,inhibition,[38],4%
same,Activity,Mus musculus [39],Non-toxic
same,Activity,Mus musculus [40],0.2 mg/dL
same,inhibition,[41],-6%
same,Activity,Mus musculus [42],37 U/L
same,Activity,Mus musculus [43],0.01 ×10⁹ /L
same,inhibition,[44],14%
same,inhibition,[45],-1%
same,Activity,Mus musculus [46],3.5 ×10⁹ /L
same,inhibition,[47],1%
same,inhibition,[48],5%

# From ChEMBL document CHEMBL1139352, “Synthesis and evaluation of novel inhibitors of Pim-1 and Pim-2 protein kinases” (J Med Chem, 2009)
